For test [1], the system named is Influenza A virus. Nature of the test: Antiviral activity against Influenza A virus (A/WSN/1933(H1N1)) infected in dog MDCK cells after 3 days by CPE assay. The format is functional, organism-based. The note with it: 72 h. The method, boiled down:
(§1)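 Cytopathic effect (CPE) assay measuring inhibition of virus replication in MDCK cells. Strains were A/WSN/33 (H1N1, M2-resistant) and A/Hong Kong/8/68 (H3N2, M2-sensitive). Ribavirin served as the positive control. Values reported as IC50.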

The test system of a further test is MOLT-4. Nature of the test: Cytotoxicity against human MOLT4 cells by MTT assay. The format is functional, cell-based. In outline: (§2)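 MTT assay on the human tumour lines U937 (leukemic monocyte lymphoma), K562 (erythroid leukemia), BGC-823 (gastric carcinoma), MOLT-4 (acute lymphoblastic leukemia), MCF-7 (breast adenocarcinoma) and A549 (lung carcinoma). Taxol served as the positive control. Values reported as IC50.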

For the next test, the system named is U-937. The test can be described thus: Cytotoxicity against human U937 cells by MTT assay. In kind it is functional, cell-based. In outline:
as §2

Test [2] has as its system Influenza A virus. Nature of the test: Antiviral activity against Influenza A virus A/Hong Kong/8/68(H3N2) infected in dog MDCK cells after 3 days by CPE assay. The format is functional, organism-based. The note with it: 72 h. In outline: as §1
The test system of a further test is BGC-823. The test can be described thus: Cytotoxicity against human BGC823 cells by MTT assay. In kind it is functional, cell-based. In outline: as §2
Another test deals with K562. The test can be described thus: Cytotoxicity against human K562 cells by MTT assay. The format is functional, cell-based. The method, boiled down:
as §2

SMILES strings stand for the structures.

Regarding `CC[C@@H](C)[C@H]1NC(=O)[C@@H](C)NC(=O)c2ccccc2NC(=O)[C@@H]([C@@H](O)c2ccccc2)N(C)C1=O`, the IC50 is 15 µM in the test on Influenza A virus [1], 6.2 µM in the test on MOLT-4, 6.4 µM in the test with U-937 and 8.1 µM in the test with Influenza A virus [2].

For `CC(=O)O[C@H]1C(=O)[C@@]2(C)[C@H]([C@H](OC(=O)c3ccccc3)[C@]3(O)C[C@H](OC(=O)[C@H](O)[C@@H](NC(=O)c4ccccc4)c4ccccc4)C(C)=C1C3(C)C)[C@]1(OC(C)=O)CO[C@@H]1C[C@@H]2O` [PACLITAXEL], the IC50 in the test with BGC-823 is 3.5 nM; with K562 it was 4.9 nM; in the test with MOLT-4, 0.0018 µM; with U-937, 0.0019 µM.

Take `NC(=O)c1ncn([C@@H]2O[C@H](CO)[C@@H](O)[C@H]2O)n1` [RIBAVIRIN]: the concentration for half-maximal inhibition (IC50) with Influenza A virus [1] was 20.2 µM; in the test on Influenza A virus [2], 0.41 µM.

(Values after ChEMBL document CHEMBL2384926, “Asperterrestide A, a cytotoxic cyclic tetrapeptide from the marine-derived fungus Aspergillus terreus SCSGAF0162” (J Nat Prod, 2013).)
